Results from ChEMBL document CHEMBL4477266, “Discovery of N-(benzyloxy)-1,3-diphenyl-1H-pyrazole-4-carboxamide derivatives as potential antiproliferative agents by inhibiting MEK” (Bioorg Med Chem, 2016).

Key:
[1] = test system: MCF7; assay: Antiproliferative activity against human MCF7 cells after 48 hrs in presence of 10% FBS by MTT method; assay type: functional; settings: MCF7, 48 h
Method in brief: (§1)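 Cells were grown to log phase in DMEM with 10% fetal bovine serum at 37 °C under humidified 5% CO₂. They were seeded at 10⁵ cells/well and left 24 h to reattach. Compounds were added at increasing concentrations with 10% FBS for 48 h. Values are the mean of three independent experiments, each run in triplicate.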

[2] = test system: HeLa; assay: Antiproliferative activity against human HeLa cells after 48 hrs in presence of 10% FBS by MTT method; assay type: functional; method in brief: as §1
[3] = Antiproliferative activity against human 293T cells after 48 hrs in presence of 10% FBS by MTT method; assay type: cell-based; settings: 293T (HEK-293T) cells; method in brief: as §1
[4] = test system: A549; assay: Antiproliferative activity against human A549 cells after 48 hrs in presence of 10% FBS by MTT method; assay type: functional; settings: A549, 48 h; method in brief: as §1
[5] = biological target: T1, Dual specificity mitogen-activated protein kinase kinase 1 (Homo sapiens, UniProt Q02750); assay: Inhibition of MEK1 in […] human A549 cells assessed as reduction in ERK1/2 phosphorylation by ELISA; assay type: cell-based
Target sequence in this assay (Q02750 whole entry, looked up, change not shown): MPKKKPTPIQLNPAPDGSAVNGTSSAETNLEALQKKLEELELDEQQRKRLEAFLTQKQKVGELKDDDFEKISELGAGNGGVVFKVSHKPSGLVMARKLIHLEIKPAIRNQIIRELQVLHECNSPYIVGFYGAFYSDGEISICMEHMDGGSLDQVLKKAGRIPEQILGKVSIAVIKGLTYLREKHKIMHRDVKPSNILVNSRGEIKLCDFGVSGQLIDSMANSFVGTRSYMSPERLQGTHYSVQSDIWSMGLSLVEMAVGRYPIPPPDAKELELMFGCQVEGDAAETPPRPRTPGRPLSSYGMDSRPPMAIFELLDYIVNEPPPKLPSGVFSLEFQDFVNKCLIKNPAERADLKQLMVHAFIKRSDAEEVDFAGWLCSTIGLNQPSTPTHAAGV

[6] = biological target: Focal adhesion kinase 1 (Homo sapiens, UniProt Q05397); assay: Inhibition of FAK in human MCF7 cells; assay type: cell-based
Chain of Focal adhesion kinase 1 (Q05397 whole entry): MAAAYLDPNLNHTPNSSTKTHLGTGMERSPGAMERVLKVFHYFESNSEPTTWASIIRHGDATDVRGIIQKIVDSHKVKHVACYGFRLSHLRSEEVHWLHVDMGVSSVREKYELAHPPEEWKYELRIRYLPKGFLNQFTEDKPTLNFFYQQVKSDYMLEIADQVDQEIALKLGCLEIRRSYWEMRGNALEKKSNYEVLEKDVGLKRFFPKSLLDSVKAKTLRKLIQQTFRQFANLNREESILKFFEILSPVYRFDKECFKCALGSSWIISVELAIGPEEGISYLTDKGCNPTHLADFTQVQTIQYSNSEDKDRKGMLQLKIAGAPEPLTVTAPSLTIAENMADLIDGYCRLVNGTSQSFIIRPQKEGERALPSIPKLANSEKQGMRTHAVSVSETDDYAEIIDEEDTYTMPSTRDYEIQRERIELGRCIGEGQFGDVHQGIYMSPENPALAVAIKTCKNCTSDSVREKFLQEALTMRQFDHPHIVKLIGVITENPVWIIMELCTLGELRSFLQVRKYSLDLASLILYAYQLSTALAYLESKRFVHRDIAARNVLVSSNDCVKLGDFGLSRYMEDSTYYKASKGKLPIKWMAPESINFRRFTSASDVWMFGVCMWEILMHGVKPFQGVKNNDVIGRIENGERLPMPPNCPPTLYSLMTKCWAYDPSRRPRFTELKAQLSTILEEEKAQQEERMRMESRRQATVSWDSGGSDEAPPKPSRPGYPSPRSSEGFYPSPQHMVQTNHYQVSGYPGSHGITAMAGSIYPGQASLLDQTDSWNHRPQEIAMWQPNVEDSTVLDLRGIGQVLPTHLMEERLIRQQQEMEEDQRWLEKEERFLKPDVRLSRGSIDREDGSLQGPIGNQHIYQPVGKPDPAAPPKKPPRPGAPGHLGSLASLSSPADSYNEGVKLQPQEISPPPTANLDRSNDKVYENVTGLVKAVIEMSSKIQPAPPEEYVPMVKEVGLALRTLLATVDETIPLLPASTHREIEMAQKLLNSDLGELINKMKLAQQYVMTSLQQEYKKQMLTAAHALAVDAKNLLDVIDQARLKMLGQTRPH

[7] = biological target: Vascular endothelial growth factor receptor 2 (Homo sapiens, UniProt P35968); assay: Inhibition of VEGFR2 (unknown origin)
[8] = biological target: Receptor tyrosine-protein kinase erbB-2 (Homo sapiens, UniProt P04626); assay: Inhibition of HER2 (unknown origin)
Chain of Receptor tyrosine-protein kinase erbB-2 (P04626 whole entry): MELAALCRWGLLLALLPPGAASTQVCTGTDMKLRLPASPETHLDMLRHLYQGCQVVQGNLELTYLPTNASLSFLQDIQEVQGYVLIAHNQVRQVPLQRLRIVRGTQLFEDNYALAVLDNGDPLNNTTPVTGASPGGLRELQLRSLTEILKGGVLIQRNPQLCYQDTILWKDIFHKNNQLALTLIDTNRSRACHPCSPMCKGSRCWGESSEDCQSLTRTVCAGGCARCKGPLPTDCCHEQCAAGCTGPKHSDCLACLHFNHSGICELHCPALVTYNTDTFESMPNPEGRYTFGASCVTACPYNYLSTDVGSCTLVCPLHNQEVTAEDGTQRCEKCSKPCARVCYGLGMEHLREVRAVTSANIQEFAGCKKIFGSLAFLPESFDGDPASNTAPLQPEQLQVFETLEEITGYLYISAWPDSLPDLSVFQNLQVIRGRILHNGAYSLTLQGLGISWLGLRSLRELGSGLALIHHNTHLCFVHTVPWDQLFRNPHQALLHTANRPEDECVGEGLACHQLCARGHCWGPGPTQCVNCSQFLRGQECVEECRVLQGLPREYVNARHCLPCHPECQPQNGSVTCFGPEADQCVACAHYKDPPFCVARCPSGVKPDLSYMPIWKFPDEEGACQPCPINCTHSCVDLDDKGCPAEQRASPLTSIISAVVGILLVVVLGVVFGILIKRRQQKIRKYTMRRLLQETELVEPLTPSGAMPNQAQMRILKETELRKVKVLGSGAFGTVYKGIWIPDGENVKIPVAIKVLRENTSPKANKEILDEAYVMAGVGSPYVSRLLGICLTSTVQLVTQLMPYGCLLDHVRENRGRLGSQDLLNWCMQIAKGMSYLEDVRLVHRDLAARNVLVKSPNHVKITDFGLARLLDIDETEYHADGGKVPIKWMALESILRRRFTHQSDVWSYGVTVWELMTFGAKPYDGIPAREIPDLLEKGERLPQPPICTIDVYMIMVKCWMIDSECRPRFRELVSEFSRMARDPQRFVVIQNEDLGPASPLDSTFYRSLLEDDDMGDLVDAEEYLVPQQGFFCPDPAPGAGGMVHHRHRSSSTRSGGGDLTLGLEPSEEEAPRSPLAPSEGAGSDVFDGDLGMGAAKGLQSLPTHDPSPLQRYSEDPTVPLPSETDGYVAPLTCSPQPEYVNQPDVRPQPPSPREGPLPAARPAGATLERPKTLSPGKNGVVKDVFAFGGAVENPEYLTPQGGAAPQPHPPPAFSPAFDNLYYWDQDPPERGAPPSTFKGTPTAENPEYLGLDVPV

[9] = biological target: T2, Aurora kinase A (Homo sapiens, UniProt O14965); assay: Inhibition of Aurora A (unknown origin)
T2 sequence (O14965 whole entry): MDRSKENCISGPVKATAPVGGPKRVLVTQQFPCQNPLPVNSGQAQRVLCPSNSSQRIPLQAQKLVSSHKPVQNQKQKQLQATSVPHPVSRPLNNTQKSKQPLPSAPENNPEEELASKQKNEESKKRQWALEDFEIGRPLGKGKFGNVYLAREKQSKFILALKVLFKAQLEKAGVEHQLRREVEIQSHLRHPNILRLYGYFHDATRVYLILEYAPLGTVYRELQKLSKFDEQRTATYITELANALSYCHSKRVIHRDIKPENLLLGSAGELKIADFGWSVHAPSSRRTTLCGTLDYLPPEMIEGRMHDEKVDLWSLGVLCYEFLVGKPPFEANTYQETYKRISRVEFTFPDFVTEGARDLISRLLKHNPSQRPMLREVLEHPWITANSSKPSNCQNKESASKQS

[10] = biological target: T1, Dual specificity mitogen-activated protein kinase kinase 1; assay: Inhibition of recombinant full length human N-terminal GST-tagged C-terminal His6-tagged MEK1 expressed in Escherichia coli using myelin basic protein as substrate in presence of activated BRAF and ERK2 by ELISA
Target sequence in this assay (Q02750 whole entry): as the sequence (Q02750 whole entry, looked up, change not shown) above

[11] = biological target: Epidermal growth factor receptor (Homo sapiens, UniProt P00533); assay: Inhibition of EGFR (unknown origin)
Chain of Epidermal growth factor receptor (P00533 whole entry): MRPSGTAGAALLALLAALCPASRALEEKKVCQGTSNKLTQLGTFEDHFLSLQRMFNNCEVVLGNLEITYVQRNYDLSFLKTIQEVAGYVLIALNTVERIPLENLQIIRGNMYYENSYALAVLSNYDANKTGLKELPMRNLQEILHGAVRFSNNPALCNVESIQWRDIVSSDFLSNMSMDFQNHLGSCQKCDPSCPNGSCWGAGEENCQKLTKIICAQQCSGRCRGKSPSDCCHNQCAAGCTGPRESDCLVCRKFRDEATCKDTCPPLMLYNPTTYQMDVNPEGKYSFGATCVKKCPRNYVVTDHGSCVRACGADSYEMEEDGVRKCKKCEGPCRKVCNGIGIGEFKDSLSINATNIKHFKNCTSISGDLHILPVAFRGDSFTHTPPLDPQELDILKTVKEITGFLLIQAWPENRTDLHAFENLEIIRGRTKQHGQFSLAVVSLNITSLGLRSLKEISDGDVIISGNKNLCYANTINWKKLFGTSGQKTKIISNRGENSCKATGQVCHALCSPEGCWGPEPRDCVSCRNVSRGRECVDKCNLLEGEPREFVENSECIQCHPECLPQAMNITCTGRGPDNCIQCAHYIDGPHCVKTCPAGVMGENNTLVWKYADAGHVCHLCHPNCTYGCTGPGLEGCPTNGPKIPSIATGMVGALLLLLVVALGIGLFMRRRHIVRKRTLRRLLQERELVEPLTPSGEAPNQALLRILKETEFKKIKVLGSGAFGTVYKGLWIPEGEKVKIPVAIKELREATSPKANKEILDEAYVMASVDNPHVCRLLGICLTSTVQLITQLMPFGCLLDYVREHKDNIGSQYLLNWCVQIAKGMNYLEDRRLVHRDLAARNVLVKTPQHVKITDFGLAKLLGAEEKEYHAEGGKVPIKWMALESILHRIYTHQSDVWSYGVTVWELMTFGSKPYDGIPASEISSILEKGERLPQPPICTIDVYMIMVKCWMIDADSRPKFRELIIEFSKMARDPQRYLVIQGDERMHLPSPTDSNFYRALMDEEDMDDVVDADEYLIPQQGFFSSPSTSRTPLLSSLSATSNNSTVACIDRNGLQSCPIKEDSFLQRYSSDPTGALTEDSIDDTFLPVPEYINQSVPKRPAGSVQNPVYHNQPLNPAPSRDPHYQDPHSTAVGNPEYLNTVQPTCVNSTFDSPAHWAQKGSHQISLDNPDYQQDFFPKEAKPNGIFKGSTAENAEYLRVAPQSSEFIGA

| GI50 [1] [µM] | GI50 [2] [µM] | GI50 [4] [µM] | IC50 [5] [µM] | IC50 [6] [µM] | IC50 [7] [µM] | IC50 [8] [µM] | IC50 [9] [µM] | IC50 [10] [µM] | IC50 [11] [µM] | Structure (SMILES) | CC50 at 48 h [3] [µM] |
| --- | --- | --- | --- | --- | --- | --- | --- | --- | --- | --- | --- |
| 15.1 | 4.17 | 12.1 |  |  |  |  |  |  |  | O=C(NOCc1ccccc1F)c1cn(-c2ccc(Cl)cc2)nc1-c1ccccc1 | 126 |
| 2.31 | 2.04 | 1.08 |  |  |  |  |  |  |  | Cc1ccc(-n2cc(C(=O)NOCc3ccc(Cl)cc3Cl)c(-c3ccccc3)n2)cc1 | 39.6 |
| 1.87 | 6.69 | 1.14 |  |  |  |  |  |  |  | Cc1ccc(-n2cc(C(=O)NOCc3ccccc3)c(-c3ccccc3)n2)cc1 | 40.8 |
| 16.1 | 11.8 | 5.94 |  |  |  |  |  |  |  | O=C(NOCc1ccccc1F)c1cn(-c2ccccc2)nc1-c1ccccc1 | 75.7 |
| 13.4 | 8.83 | 5 |  |  |  |  |  |  |  | O=C(NOCc1ccccc1)c1cn(-c2ccccc2)nc1-c1ccccc1 | 122 |
| 2.77 | 2.64 | 1.94 |  |  |  |  |  |  |  | COc1ccc(-n2cc(C(=O)NOCc3ccccc3)c(-c3ccccc3)n2)cc1 | 201 |
| 16.2 | 5.16 | 13.1 |  |  |  |  |  |  |  | O=C(NOCc1ccc(Cl)cc1Cl)c1cn(-c2ccc(Cl)cc2)nc1-c1ccccc1 | 46.3 |
| 6 | 2.9 | 2.16 |  |  |  |  |  |  |  | COc1ccc(-n2cc(C(=O)NOCc3ccccc3F)c(-c3ccccc3)n2)cc1 | 24.6 |
| 9.66 | 5.1 | 7.35 |  |  |  |  |  |  |  | O=C(NOCc1ccc(Cl)cc1Cl)c1cn(-c2ccccc2)nc1-c1ccccc1 | 40.2 |
| 11.4 | 36.4 | 8.33 |  |  |  |  |  |  |  | O=C(NOCc1ccccc1Cl)c1cn(-c2ccc(F)cc2)nc1-c1ccccc1 | 44.7 |
| 7.41 | 17.8 | 10.3 |  |  |  |  |  |  |  | O=C(NOCc1ccccc1Cl)c1cn(-c2ccccc2)nc1-c1ccccc1 | 82 |
| 2.11 | 1.18 | 0.26 | 0.61 | 15.6 | > 25 | > 25 | 8.3 | 0.091 | > 25 | Cc1ccc(-n2cc(C(=O)NOCc3ccccc3F)c(-c3ccccc3)n2)cc1 | 20.6 |
| 25.3 | 7.35 | 14 |  |  |  |  |  |  |  | O=C(NOCc1ccc(Cl)cc1Cl)c1cn(-c2ccc(F)cc2)nc1-c1ccccc1 | 45 |
| 15.3 | 6.11 | 10.4 |  |  |  |  |  |  |  | O=C(NOCc1ccccc1)c1cn(-c2ccc(F)cc2)nc1-c1ccccc1 | 217 |
| 2.57 | 5.75 | 3.83 |  |  |  |  |  |  |  | COc1ccc(-n2cc(C(=O)NOCc3ccc(Cl)cc3Cl)c(-c3ccccc3)n2)cc1 | 545 |
| 3.73 | 3.48 | 2.45 |  |  |  |  |  |  |  | COc1ccc(-n2cc(C(=O)NOCc3ccccc3Cl)c(-c3ccccc3)n2)cc1 | 586 |
| 12 | 10.3 | 17.5 |  |  |  |  |  |  |  | O=C(NOCc1ccccc1F)c1cn(-c2ccc(F)cc2)nc1-c1ccccc1 | 147 |
| 2.64 | 4.68 | 0.38 |  |  |  |  |  |  |  | Cc1ccc(-n2cc(C(=O)NOCc3ccccc3Cl)c(-c3ccccc3)n2)cc1 | 38.7 |
| 16.1 | 8.85 | 15.5 |  |  |  |  |  |  |  | O=C(NOCc1ccccc1Cl)c1cn(-c2ccc(Cl)cc2)nc1-c1ccccc1 | 129 |
| 10.8 | 8.35 | 13 |  |  |  |  |  |  |  | O=C(NOCc1ccccc1)c1cn(-c2ccc(Cl)cc2)nc1-c1ccccc1 | 51.9 |
|  |  | 2.86 |  |  |  |  |  |  |  | COc1cc2ncnc(Nc3ccc(F)c(Cl)c3)c2cc1OCCCN1CCOCC1 [GEFITINIB] |  |
